Screens deposited in PubChem BioAssay by Broad Institute.
SR-BI DiI inh: inhibitors of mouse SR-BI mediated HDL lipid uptake | Q61009 | ldlA[mSR-BI] CHO cells, DiI-HDL uptake fluorescence, 3 h | inhibition, % at 12.5 µM | 0.96% of 320,000 active;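 active = mean replicate inhibition of at least 70% and a set share of replicates each scoring 70 or more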;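 note: 0% = median of neutral control wells and 100% = median of positive control wells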
Target sequence (Q61009 whole entry, looked up): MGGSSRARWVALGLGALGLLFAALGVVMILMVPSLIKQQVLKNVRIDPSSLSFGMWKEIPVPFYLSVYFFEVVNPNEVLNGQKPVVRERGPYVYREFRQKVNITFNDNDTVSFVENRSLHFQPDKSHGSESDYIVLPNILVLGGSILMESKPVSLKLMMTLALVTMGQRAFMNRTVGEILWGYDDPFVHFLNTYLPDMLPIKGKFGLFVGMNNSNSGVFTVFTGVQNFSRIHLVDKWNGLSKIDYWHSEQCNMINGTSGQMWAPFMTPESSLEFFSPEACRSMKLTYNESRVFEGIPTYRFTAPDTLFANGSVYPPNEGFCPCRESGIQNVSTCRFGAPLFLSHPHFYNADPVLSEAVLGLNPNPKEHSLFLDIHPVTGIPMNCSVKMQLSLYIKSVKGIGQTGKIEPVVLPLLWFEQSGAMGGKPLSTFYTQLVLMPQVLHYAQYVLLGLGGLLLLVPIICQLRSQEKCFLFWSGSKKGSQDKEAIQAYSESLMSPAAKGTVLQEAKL
SR-BI DiI-HDL act: activators of SR-BI mediated HDL lipid uptake | CHO ldlA[mSR-BI] cells, DiI-HDL uptake fluorescence, 3 h; 100 = double the neutral-control signal | activation, % at 12.5 µM | 0.096% of 320,000 active | AID 504775;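 active = mean replicate activation of at least 60% and every replicate at or above 60%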;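 note: 0% = median plate neutral-control signal and 100% = twice that signal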
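Test system: SR-BI-overexpressing, LDLR-lacking CHO cells; Also added: labelled HDL, 10 µg/mL; Measured by: bottom-read cell fluorescence after medium removal, ex 550/em 595 nm; Timing: 3 h uptake period with compound, 37 °C; Buffer or medium: F12, 0.5% BSA, 25 mM HEPES; Doses: single compound concentration, delivered by pin transfer.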
XiGFP reactiv: activators of X-chromosome reactivation in mouse fibroblasts; activation, % at 7.58 µM; 0.055% of 360,000 active; XiGFP mouse fibroblasts, % GFP-positive cells imaging, 3 d; cells co-treated with 5-aza-dC sensitizer; scaled so ellipticine positive control = 100%;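 active = mean normalized replicate activation at least 10% and every replicate at or above 10%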;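 note: 0% = median of on-plate neutral control wells and 100% = ellipticine 6 µM median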
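System: 68-5-11 XiGFP fibroblast line | Buffer or medium: DMEM containing 5-aza-dC | Compound: Single point | Times: Compounds 3 days, fix/stain 15 min at room temperature | Benchmarks: Positive control ellipticine, 6 µM final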
dFosB activator: activators of mouse delta FosB homodimer. 0.99% of 340,000 active. purified delta FosB, TAMRA-CDK5 oligo fluorescence polarization; percent of positive-control signal above neutral wells. AID 493131. activation, % at 25 µM. P13346;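 active = mean activation above about 17%, with every replicate also reaching it, limit read from the data, passing the limit was not always enough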
Ecoli rRNA inh: inhibits bacterial ribosomal RNA function over humanized ribosomes | E. coli WT GFP vs humanized-ribosome RFP mutants, fluorescence, 24 h; active compounds read low; DMSO median 0, no signal -100 | GFP signal change (wild-type ribosome), % (test concentration not listed) | 1.6% of 350,000 active | AID 720706;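 active = significant combined selectivity score with lowered wild-type GFP, culture density cut under 30%, mutant RFP and density less affected; inactive = any of these conditions unmet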
PvdQ inh: blocks Pseudomonas aeruginosa PvdQ acylase activity. inhibition, % at 10 µM. 0.063% of 340,000 active. purified PvdQ acylase, fluorescence plate reader. AID 488965; in the data active = inhibition above about 30%, passing the limit was not always enough;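 note: 0% = vehicle neutral wells and 100% = reference inhibitor wells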
The depositor's hits bear a star; u = inconclusive; x = no result shown; ! = a repeat was not active. An excerpt weighted towards active compounds, which were near 2.6% of everything screened.

SMILES	SR-BI DiI inh	SR-BI DiI-HDL act	XiGFP reactiv	dFosB activator	Ecoli rRNA inh	PvdQ inh
CCOC(=O)c1csc(NC(=O)c2cc(=O)c3ccccc3o2)n1	-14	14	0	-2	-26*	8
COc1ccc(C(C(=O)NC2CCCC2)N(C(=O)c2ccoc2C)c2ccc(C)c(C)c2)cc1 (stereo unspecified)	-6	6	0	-3	6	6
O=C(N/C=N/OCc1ccc(Cl)cc1Cl)NOCc1ncc(C(F)(F)F)cc1Cl	83*	-83	x	-2	x	-14
O=C(CCSc1nnc2scc(-c3ccccc3)n12)Nc1nc(-c2ccccc2)ns1	19	-19	x	u	x	8
COc1ccc(C)cc1S(=O)(=O)Nc1ccccc1C	-4	4	x	-2	x	-2
COCc1cc(=O)n2[nH]c(-c3ccco3)cc2n1	-13	13	0	3	14	-16
Cc1csc(NS(=O)(=O)c2ccc(Cl)cc2)n1	-2	2	0	2	-13	-10
C[C@H](CO)N1C[C@H](C)[C@H](CN(C)C(=O)Nc2ccc(C(F)(F)F)cc2)OCc2cnnn2CCCC1=O	x	x	0	x	-11*!	x
CC1=C(/C=C/C(C)=N\NC(=O)c2ccncc2)C(C)(C)CCC1	87*	-87	0	-1	8	1
Cc1noc(C)c1NC(=O)Nc1cccc2c1O[C@H](CN(C)C(=O)Nc1ccc(C(F)(F)F)cc1)[C@@H](C)CN([C@H](C)CO)C2=O	79*	-79	-1	0	-5	-2
COc1ccc(O)c(/C=N/NC(=O)c2ccc(OCc3cccc(Br)c3)cc2)c1	129*	-129	x	7	x	-6
C/C(=N\NC(=O)c1cc(-c2ccc(Cl)s2)[nH]n1)c1ccncc1	2	-2	0	-9	-21*	-14
COc1ccc(-n2c(SCC(=O)Nc3nccs3)nnc2-c2ccccc2)cc1	9	-9	x	-3	x	-11
COc1cc(/C=C2/C(=O)NN(c3ccc(Cl)cc3)C2=O)cc(Br)c1O	x	x	0	-9	-25	-11
CC1CCN(CCCNC(=O)c2cc3c(s2)-c2ccccc2OC3)CC1	7	-7	0	5	-1	-40
COc1ccc(N(C)S(=O)(=O)c2cccc(C(=O)Nc3ccc(N4CCOCC4)cc3)c2)cc1	56	x	0	-11	-21*	-17
Cc1ccc(S(=O)(=O)n2[nH]c(=O)c(CCO)c2C)cc1	1	-1	0	0	19	5
CCCC(=O)Nc1ccc(C(=O)NCC2CCCO2)cc1 (stereo unspecified)	-10	10	x	-1	x	-5
Clc1ccc2scc(CN3CCCC3)c2c1	-19	19	0	-5	6	81*
CCN1CCCC1CNC(=O)c1cc2c(-c3ccc(Cl)cc3)nn(C)c2s1 (stereo unspecified)	57	-57	x	-37	x	-17
CCCc1c(C(=O)N/N=C/c2ccccc2OCc2ccc(F)cc2)nnn1-c1nonc1N	85*	-85	0	5	7	-10
Cc1ccc(S(=O)(=O)CCC(=O)OCc2ccc(Cl)cc2)cc1	-25	25	0	-2	-26*	12
CC(C)n1cc(/C=C2\NC(=O)N(c3cccc(Cl)c3)C2=O)c2ccccc21	98*	-98	x	-3	11	-13
Cc1cccc(NC(=O)C2(c3ccccc3)CCOCC2)c1	-7	7	0	4	8	-9
CN1CCCCN2[C@@H](CO)[C@H](c3ccc(C#Cc4ccccc4F)cc3)[C@@H]2C1	x	x	0	x	-1	x
SMILES	SR-BI DiI inh	SR-BI DiI-HDL act	XiGFP reactiv	dFosB activator	Ecoli rRNA inh	PvdQ inh
CC(NC(=O)[C@@H](NC(=O)[C@@H]1Cc2ccccc2CN1)C(C)C)c1ccccc1 (stereo partly specified)	2	-2	0	-6	4	-22
COc1cccc(-n2cnc3cccc(N)c32)c1	7	-7	x	-4	x	10
CCOc1cccc(/C=N/NC(=O)c2cccnc2)c1O	23	-23	0	-1	-16	7
CC1=C(C#N)C(=O)NC(C)(C)C1	5	-5	x	2	5	-6
COc1cccc(NC(=O)Nc2cccn(Cc3ccc(C)cc3)c2=O)c1	42	-42	0	-7	-29*	-9
NC(N)=NS(=O)(=O)c1ccc(NC(=S)NC(=O)/C=C/c2cccs2)cc1	-5	5	0	62*	-5	-3
C=CCNC(=S)N/N=C/c1ccc(-c2ccc(Cl)cc2Cl)o1	71*	-71	0	3	0	-4
Brc1ccccc1CN1CCN(Cc2c[nH]c3ccccc23)CC1	x	x	5	x	-23*	x
O=C(NC(=S)N1CCCCC1)c1csc([N+](=O)[O-])c1	-12	12	0	3	-23*	-10
O=C(CN1c2ccccc2Sc2ccccc21)NNC(=S)Nc1ccc(Cl)cc1	63	-63	0	1	-48*	-19
COc1ccc(CCNC(=O)Cn2c(-c3nonc3N)nc3ccccc32)cc1OC	-25	25	x	10	22	-12
Cc1nc2cc(N3CCOCC3)c(NC(=O)C3CC3)cc2c(=O)n1Cc1ccccc1	-4	4	x	-3	x	4
O=C(N/N=C/c1cc(Cl)cc(Cl)c1O)c1ccncc1	132*	-132	0	-7	-19*	24
CC(=O)c1c(C)oc2ccc(NS(=O)(=O)c3ccc(C)cc3)cc12	x	x	0	-1	2	16
O=[N+]([O-])c1ccc(N2CCN(S(=O)(=O)c3ccccc3)CC2)cc1NCC1CCCO1 (stereo unspecified)	35	-35	0	4	x	5
CN(CCO)S(=O)(=O)c1ccc2c(c1)C(=NO)c1cc(S(=O)(=O)N(C)CCO)ccc1-2	24	-24	0	-24	-27*	-22
Cc1ccc(S(C)(=O)=O)cc1C(=O)Nc1cccc(S(=O)(=O)N2CCCCCC2)c1	80*	-80	0	-11	-9	-9
COc1ccc(/C=C/C(=O)Nc2cccc(S(=O)(=O)N3CCCC3)c2)cc1OC	80*	-80	0	4	-17	9
